Compound activity (PubChem)
IDH1 R132H inh: blocks human IDH1 R132H reductase activity; O75874; diaphorase/resazurin fluorescence, 60 min; inhibition, % at 10 µM; actives 0.18% (n = 70,000); in the data active = inhibition above about 34%; inconclusive = no clear call, values can overlap the other calls; inactive = below about 11%;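 also: 0% = DMSO and 100% = no enzyme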
Target sequence (O75874 whole entry R132H): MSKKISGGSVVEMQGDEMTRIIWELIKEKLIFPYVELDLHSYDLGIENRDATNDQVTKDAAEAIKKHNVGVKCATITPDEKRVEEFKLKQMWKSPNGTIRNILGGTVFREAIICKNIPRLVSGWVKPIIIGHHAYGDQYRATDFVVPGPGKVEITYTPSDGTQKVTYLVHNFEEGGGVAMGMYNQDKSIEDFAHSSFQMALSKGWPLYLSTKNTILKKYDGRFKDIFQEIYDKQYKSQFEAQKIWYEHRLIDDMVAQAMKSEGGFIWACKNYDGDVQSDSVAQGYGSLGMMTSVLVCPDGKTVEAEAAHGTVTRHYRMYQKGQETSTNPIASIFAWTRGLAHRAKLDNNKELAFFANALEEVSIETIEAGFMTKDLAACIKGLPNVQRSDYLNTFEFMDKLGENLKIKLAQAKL
T cruzi growth-1: blocks T. cruzi growth in NIH3T3 culture; inhibition, % at 8.34 µM; T. cruzi beta-gal in NIH3T3, GalScreen luminescence, 90 h; actives 5.9% (n = 77,000); AID 624255;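 active = mean inhibition above about 93%, with at least 55% of replicates each passing it, limit read from the data, passing the limit was not always enough; inconclusive = only one of those two conditions holds; inactive = neither condition holds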
KDM4C inh: KDM4C (human) demethylase inhibition; GST-KDM4C 2-372, H3K9me3 peptide, LANCE TR-FRET; inhibition, % at 12.5 µM; actives 0.15% (n = 96,000);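 active = mean replicate inhibition above about 25%, with at least 55% of replicates also reaching it, limit read from the data, passing the limit was not always enough; inconclusive = only one of those two conditions met; inactive = neither condition met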
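Compound: one test concentration per compound; Material: GST-GASC-1 enzyme fragment 2-372; Amount: GASC-1 enzyme at 10 nM final in reaction; Also added: H3K9me3 peptide substrate, Fe(II), 2-oxoglutarate; Technique: LANCE TR-FRET; Times: 30 min demethylation and 1 h detection at room temperature.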
T cruzi growth-2: inhibitors of T. cruzi proliferation. T. cruzi beta-gal in NIH3T3, GalScreen luminescence, 90 h. AID 651739. shares compounds with T cruzi growth-1. inhibition, % at 8.35 µM. actives 72% (n = 5,600);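 active = mean replicate inhibition above about 95% and at least 55% of replicates individually reaching it, limit read from the data; inconclusive = only one of the two criteria is met; inactive = neither criterion is met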
T cruzi growth-3: Trypanosoma cruzi proliferation inhibition; shares compounds with T cruzi growth-1; actives 21% (n = 5,600); T. cruzi beta-gal in NIH3T3, GalScreen luminescence, 90 h; inhibition, % at 2.09 µM;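 active = mean inhibition above about 95%, with at least 55% of replicates also reaching it, limit read from the data; inconclusive = meets just one of the two conditions; inactive = meets neither condition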;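 also: plate controls were neutral control median for no effect and positive control median for full effect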
3T3 cytotox: kills mouse NIH/3T3 fibroblasts; cytotoxicity (signal decrease), % at 8.35 µM; NIH/3T3 viability, CellTiter-Glo ATP luminescence, 90 h; shares compounds with T cruzi growth-1; actives 14% (n = 5,600);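 active = mean signal decrease across replicates above about 35% based on untreated-well scatter, with enough replicates individually passing, limit read from the data; inconclusive = no rule stated though some were filed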;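 also: 0% = median of neutral control wells and 100% = median of positive control wells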
3T3 cytotox 2: kills mouse NIH/3T3 fibroblasts | shares compounds with T cruzi growth-1 | NIH/3T3 viability, CellTiter-Glo ATP luminescence, 90 h | inhibition, % at 24.9 µM | actives 56% (n = 5,600) | AID 651744;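 active = mean loss of cell viability signal at or above a set limit, and enough replicates individually reaching it; inconclusive = meets only the mean limit or only the replicate share; inactive = meets neither condition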;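 also: 0% = median of neutral control wells and 100% = median of positive control wells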
Starred values were filed as active, the others as inactive; ! = a repeat was not active. Shown is part of a subset that was picked to be rich in hits.

Screening CC(=O)N(C)C[C@H]1Oc2cc(C#CC3CCCC3)ccc2S(=O)(=O)N([C@@H](C)CO)C[C@H]1C returned T cruzi growth-1 56 and KDM4C inh -1.
For CN(CC(=O)Nc1ccc(C(F)(F)F)cc1)S(=O)(=O)c1ccc(Br)cc1 the results were IDH1 R132H inh 0.
Screening O=S(=O)(c1ccc(F)cc1)N1CCCCN2[C@H](C1)[C@H](c1ccc(-c3ccccc3)cc1)[C@@H]2CO returned T cruzi growth-1 64 and KDM4C inh 0.
`C[C@@H]1CCCCO[C@H](CN(C)C(=O)Nc2ccc(C(F)(F)F)cc2)[C@@H](C)CN([C@H](C)CO)C(=O)c2cc(NC(=O)NC3CCCCC3)ccc2O1` gave T cruzi growth-1 113*, KDM4C inh 2, T cruzi growth-2 108*, T cruzi growth-3 87, 3T3 cytotox 12 and 3T3 cytotox 2 29.
`O=C(O)CCCC(=O)Nc1cccc(Cl)c1` gave IDH1 R132H inh 0.
C[C@H]1CN([C@@H](C)CO)C(=O)Cc2cc(NC(=O)c3ccncc3)ccc2O[C@@H]1CN(C)Cc1ccc(Oc2ccccc2)cc1 was read as IDH1 R132H inh 0, T cruzi growth-1 85 and KDM4C inh -1.
COCCNC(=O)c1c(NC(=O)c2ccccc2C)sc2c1CCCC2 was read as IDH1 R132H inh -1.
Cc1ccc(S(=O)(=O)Nc2cc(Cl)c(O)c(Sc3nc(C)cc(C)n3)c2)cc1 was read as IDH1 R132H inh 11.
`C[C@H](CO)N1C[C@H](C)[C@H](CN(C)C(=O)c2ccccn2)Oc2cc(C#Cc3ccc(F)cc3)ccc2S1(=O)=O` gave T cruzi growth-1 119*!, KDM4C inh 1, T cruzi growth-2 99*, T cruzi growth-3 39, 3T3 cytotox 23 and 3T3 cytotox 2 21.
`COc1ccc(S(=O)(=O)N(C)C[C@H]2Oc3cc(C#CC4CC4)ccc3S(=O)(=O)N([C@H](C)CO)C[C@H]2C)cc1` gave T cruzi growth-1 107*, KDM4C inh 0, T cruzi growth-2 108*, T cruzi growth-3 93, 3T3 cytotox 24 and 3T3 cytotox 2 59*.
`O=C(CCc1nc(-c2ccc(Cl)cc2)no1)Nc1cccnc1` gave IDH1 R132H inh 0.
`C[C@@H]1CCCCO[C@@H](CN(C)S(=O)(=O)c2ccc(Cl)cc2)[C@@H](C)CN([C@H](C)CO)C(=O)c2cc(NC(=O)Nc3ccc(C(F)(F)F)cc3)ccc2O1` gave T cruzi growth-1 87 and KDM4C inh -3.
For C[C@@H]1CN([C@H](C)CO)C(=O)c2cccc(NC(=O)c3nc4ccccc4s3)c2O[C@H]1CN(C)Cc1ccc(-c2ccccc2)cc1 the results were IDH1 R132H inh -1, T cruzi growth-1 16 and KDM4C inh -2.
Screening N#C[C@H]1[C@H](c2ccc(-c3cncnc3)cc2)[C@@H](CO)N1C(=O)C1CCC1 returned T cruzi growth-1 86 and KDM4C inh 1.
`COC(=O)c1cc(C(=O)NCc2ccccc2OC)cc([N+](=O)[O-])c1` gave IDH1 R132H inh -1.
`CCc1nc(SCC(=O)OC)c2c3c(sc2n1)CCCC3` gave IDH1 R132H inh 0.
CN(C)CC(=O)N1CCCCN2[C@@H](CO)[C@@H](c3ccc(-c4cncnc4)cc3)[C@@H]2C1 was read as T cruzi growth-1 9 and KDM4C inh 2.
Cc1ccc(S(=O)(=O)N2CCC[C@H]2CN=[N+]=[N-])cc1 was read as IDH1 R132H inh 0.
Cn1cnc(CCNC(=O)C[C@@H]2CC[C@H]3[C@@H](COC[C@@H](O)CN3C(=O)Nc3ccc(C(F)(F)F)cc3)O2)c1 was read as T cruzi growth-1 107*, KDM4C inh 1, T cruzi growth-2 -33, T cruzi growth-3 5, 3T3 cytotox 6 and 3T3 cytotox 2 15.
`CC(C)CC#Cc1ccc2c(c1)O[C@H](CN(C)CC1CCOCC1)[C@H](C)CN([C@@H](C)CO)S2(=O)=O` gave T cruzi growth-1 107 and KDM4C inh 5.
`O=C(N/N=C/c1cc(Br)cc(Br)c1O)c1ccccc1O` gave IDH1 R132H inh 0.
Screening C[C@H]1CN([C@@H](C)CO)C(=O)Cc2cc(NC(=O)Cc3cn(C)c4ccccc34)ccc2O[C@@H]1CN(C)Cc1ccc(C(=O)Nc2ccccc2N)cc1 returned T cruzi growth-1 84 and KDM4C inh -1.
For N#C[C@H]1[C@H](c2ccc(C3=CCCCC3)cc2)[C@@H](CO)N1C(=O)c1ccccn1 the results were T cruzi growth-1 52 and KDM4C inh -2.
`O=S(=O)(NCCOc1ccccc1)c1cccc2cccc(Cl)c12` gave IDH1 R132H inh 0.
Screening O=C(Nc1ccc(F)cc1)N1CCCCN2[C@H](CO)[C@@H](c3ccc(C#Cc4ccccc4)cc3)[C@H]2C1 returned T cruzi growth-1 82 and KDM4C inh -1.
Screening CC(C)NC(=O)N(C)C[C@H]1OCCCC[C@H](C)Oc2ccc(NC(=O)c3ccncc3)cc2C(=O)N([C@@H](C)CO)C[C@H]1C returned IDH1 R132H inh 13, T cruzi growth-1 41 and KDM4C inh -2.
`C[C@@H]1CN([C@H](C)CO)S(=O)(=O)c2ccc(-c3ccncc3)cc2O[C@H]1CN(C)Cc1ccccc1` gave IDH1 R132H inh 0, T cruzi growth-1 inconclusive, KDM4C inh -1, T cruzi growth-2 98*, T cruzi growth-3 100*, 3T3 cytotox 60* and 3T3 cytotox 2 94*.
For C[C@@H]1CN([C@@H](C)CO)C(=O)Cc2cc(NC(=O)c3ccncc3)ccc2O[C@H]1CN(C)Cc1ccc(Oc2ccccc2)cc1 the results were IDH1 R132H inh 0, T cruzi growth-1 105*, KDM4C inh -1, T cruzi growth-2 105*, T cruzi growth-3 84, 3T3 cytotox 24 and 3T3 cytotox 2 103*.
`CCN(CC(=O)Nc1ccc2c(c1)OCCO2)S(=O)(=O)c1ccc(Cl)cc1` gave IDH1 R132H inh 0.
`CS(=O)(=O)N(CC(=O)Nc1ccc(F)c(Cl)c1)c1ccc2c(c1)OCCO2` gave IDH1 R132H inh 1.
